# A selection follows.
# Apaf1 activ: activates human Apaf-1 apoptosome | O14727 | Apaf-1 apoptosome caspase-3 activation, DEVD-Rh110 fluorescence; active compounds read low | hit rate 0.31% among 330,000 | activity change, negative = activation, % at 20 µM;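 active = activity change at or below -40% at 20 µM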
#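 Assay system – biochemical Apaf-1 apoptosome reconstitution · Medium – 20 mM HEPES buffer, pH 7.5, containing CHAPS and BSA · Incubation – 30 min preincubation, 50 min reaction, room temperature · Measured by – Caspase-3-released Rh110 fluorescence, 540 nm emission, 480 nm excitation · Read-out – Caspase-3 cleavage activity downstream of Apaf-1 activation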
# Rh110 act interf: interferes with Rh110 fluorescence, flagging false Apaf-1 activators | shares compounds with Apaf1 activ | Rh110 fluorescence interference, quenched caspase reaction, Ex480/Em540 | fluorescence interference (activity change), % at 20 µM, hits read low | 980 tested, under 10 active | AID 504616;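 active = mean activity change at or below -40% when tested at 20 µM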
# Apaf-1 act conf: Apaf-1 (human) activation, single-dose confirmed | activity change, negative = activation, % at 20 µM | AID 504617 | hit rate 5% among 980 | shares compounds with Apaf1 activ | reconstituted apoptosome caspase-3 activity, DEVD-Rh110 fluorescence; active compounds read low;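 active = mean activity change at or below -40%, meaning activation of 40% or more, at 20 µM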
# The depositor's hits bear a star; x = not tested or not shown.
SMILES,Apaf1 activ,Rh110 act interf,Apaf-1 act conf
CCN(CC(=O)Nc1ccc(NC(C)=O)cc1)C(=O)c1ccccc1Sc1ccccc1C#N,56,x,x
C[C@@H](CN1C2=NC[C@H](Cc3ccccc3)N2C[C@H]1Cc1ccc(O)cc1)NC(=O)CCC1CCCCC1,41,x,x
COc1ccc(/C=N/n2c(C)nc3sc(C)c(C)c3c2=O)cc1OC,-145*,15,12
O=C(CCNC(=O)c1ccc(Cl)cc1)NCCCN1CCOCC1,48,x,x
COC(=O)CCC(=O)OC1(C)C(=O)C=C2C=C(C3CC3)N(CC(C)C)C=C2C1=O (centres undefined),53,x,x
O=C(Cn1cc2c(n1)CCCC2)NCCCN1CCCC1,41,x,x
CCCc1cc(C(=O)Nc2sc(C(C)=O)c(C)c2C(=O)OCC)no1,-192*,-7,8
Oc1ccc(/C=N/Nc2cc(N3CCCC3)nc(N3CCCC3)n2)cc1O,60,x,x
O=[N+]([O-])c1cc2c(cc1C=Nc1ccccc1)OCO2,48,x,x
CCOc1ccc(S(=O)(=O)N2CCc3ccccc3C2)cc1,-120*,-5,12
CCOC(=O)c1cnc(SCC(=O)N2CCN(C(=O)c3ccco3)CC2)nc1N,-93*,1,10
CC(=O)c1ccc(NC(=O)CC2Nc3cccc4cccc(c34)NC2=O)cc1 (centres undefined),89,x,x
C=CC[C@@H](Cc1ccc(F)cc1)C(=O)OC[C@H]1CCCN1C(=O)[C@@H](CC=C)CC(=O)N[C@H](CO)Cc1ccccc1,41,x,x
COC(=O)C1=C(C)N(Cc2ccccc2)C(=NCc2ccc(OC)cc2)N[C@H]1c1ccccc1,51,x,x
CC(=O)c1ccc(NC(=S)Nc2cccc3ccccc23)cc1,45,x,x
CCn1c(SCC(=O)N/N=C/C=C\c2ccco2)nc2ccccc21,47,x,x
O=C(c1ccc(-c2ccccc2Cl)o1)N1CCCC(C(F)(F)F)C1 (centres undefined),41,x,x
COc1ccccc1CNC(=O)CN1C(=O)NC(c2ccccc2)(c2ccc(C)c(C)c2)C1=O (centres undefined),66,x,x
C#CCOCCOCCOCCNc1nc(N2CCN(C(=O)[C@H]([C@@H](C)CC)n3cc([C@@H](N)CO)nn3)CC2)nc(N2CCN(C(=O)[C@H](Cc3cc4ccccc4[nH]3)n3cc([C@@H](N)C(C)CC)nn3)CC2)n1 (some centres undefined),48,x,x
O=C(O)CC1S/C(=N/N=C/c2ccc(-c3ccccc3[N+](=O)[O-])o2)NC1=O (centres undefined),73,x,x
COc1cccc(C(=O)NN2C(=S)N(c3ccccc3)C(=O)C2CC(N)=O)c1 (centres undefined),-83*,-8,11
CCCCCc1cc(=O)oc2c(C(CCN3CCCC3)c3ccc(N(C)C)cc3)c(OC)cc(OC)c12 (centres undefined),45,x,x
O=C(c1ccc(-c2cccc(C(F)(F)F)c2)o1)N1CCCC(C(F)(F)F)C1 (centres undefined),43,x,x
CCN(CC)c1ccc(NC(=O)c2cnn(CC)c2)cc1,-55*,7,11
C[C@]12CC[C@@H]3c4ccc(OS(=O)(=O)O)cc4CC[C@H]3[C@@H]1CCC2=O,6,x,x
SMILES,Apaf1 activ,Rh110 act interf,Apaf-1 act conf
CCc1cccc(NC(=S)Nc2cccc3ccccc23)c1,79,x,x
COc1cc(/C=N/N=C2/C(=O)Nc3ccccc32)ccc1O,-445*,8,19
CCOC(=O)CSc1nc2cc(C(=O)NCc3ccco3)ccc2c(=O)n1-c1ccc(F)cc1,-105*,3,12
Clc1cccc(CSc2nnc(-c3ccccn3)n2Cc2ccco2)c1,42,x,x
Cc1ccc(NC(=S)Nc2cccc3ccccc23)cc1F,89,x,x
Cc1cc(=O)[nH]c(N/N=C/c2ccc(Cl)c([N+](=O)[O-])c2)n1,-73*,4,9
Cc1nc2ccc3nc(NC(=O)c4ccc(S(=O)(=O)N5CCOCC5)cc4)sc3c2s1,-80*,-7,-21
CCN(CC(=O)Nc1ccc(OC)cc1)C(=O)C1CCN(C(=O)c2ccc(Cl)cc2)CC1,58,x,x
O=C(NNC(=O)C1CC1)c1ccccc1[N+](=O)[O-],-60*,0,9
COc1ccc(-c2cn(Cc3ccc4ccccc4c3)nn2)cc1,-123*,4,8
Cc1oc2cc(OCC(=O)O)ccc2c(=O)c1Oc1ccccc1,-100*,4,12
COc1ccc(C(CNC(=O)c2cccc(NS(=O)(=O)c3ccc(C)c(F)c3)c2)N(C)C)cc1 (centres undefined),52,x,x
NC1=NC[C@H](Cc2ccc(O)cc2)N1CCCCC1CCCCC1,53,x,x
O=C(Nc1ccncc1)c1cc(-c2cccc(Br)c2)nc2ccccc12,47,x,x
